Assay outcomes (PubChem)
CXCR6 inh – inhibitors of human CXCR6 receptor | AID 602244 | inhibition, % at 20 µM | actives 0.36% (n = 360,000) | CHO-K1 PathHunter CXCR6 beta-arrestin, luminescence | O00574; in the data active means inhibition above about 34%, passing the limit was not always enough;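 further: antagonist mode with CXCL16 agonist at 10 nM final; 0% = 10 nM CXCL16 with DMSO and 100% = unstimulated wells without agonist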
GAA850 FXN act – frataxin GAA850 promoter activation | HEK293 lucGAA850 FXN promoter luciferase reporter, 24 h; percent of 10 µM SAHA response | activation, % at 6 µM | actives 0.56% (n = 360,000);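 active means activation above the average of all compounds screened plus 3 SD, cutoff fixed separately per campaign, cut at about 7.5% in these data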;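 further: 0% = DMSO wells and 100% = 10 µM SAHA wells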
CCR6 antag – CCR6 (human) receptor antagonism. P51684. CHO-K1 CCR6 PathHunter beta-arrestin, luminescence, CCL20-stimulated. inhibition, % at 20 µM. actives 0.49% (n = 340,000). AID 493098;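 active means compounds whose inhibition of the agonist-driven luminescence signal at 20 µM reaches about 50%, limit read from the data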;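 further: cells stimulated with CCL20 at 14 nM final; plate controls were DMSO with CCL20 for no effect and DMSO without agonist for full effect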
APJ antagonist – APJ receptor antagonism. CHO-K1 APJ beta-arrestin complementation, luminescence. inhibition, % at 20 µM. actives 0.32% (n = 330,000). AID 2521;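 active means inhibition above about 40% at 20 µM, limit read from the data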;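 further: cells challenged with 10 nM apelin-13 agonist together with compound; plate controls were apelin-13 plus DMSO wells for no effect and DMSO wells lacking apelin-13 for full effect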
EBI2 antag – blocks human EBI2 receptor beta-arrestin signaling; P32249; EBI2 beta-arrestin recruitment, luminescence, 7a,25-OHC stimulated; inhibition, % at 5 µM; actives 0.81% (n = 360,000); AID 651636; in the data active means inhibition above about 38%;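 further: enzyme fragment complementation signal reports receptor beta-arrestin coupling in cells; 0% = agonist plus DMSO wells and 100% = wells without agonist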
Target sequence (P32249 whole entry, looked up, the tested form may be a part): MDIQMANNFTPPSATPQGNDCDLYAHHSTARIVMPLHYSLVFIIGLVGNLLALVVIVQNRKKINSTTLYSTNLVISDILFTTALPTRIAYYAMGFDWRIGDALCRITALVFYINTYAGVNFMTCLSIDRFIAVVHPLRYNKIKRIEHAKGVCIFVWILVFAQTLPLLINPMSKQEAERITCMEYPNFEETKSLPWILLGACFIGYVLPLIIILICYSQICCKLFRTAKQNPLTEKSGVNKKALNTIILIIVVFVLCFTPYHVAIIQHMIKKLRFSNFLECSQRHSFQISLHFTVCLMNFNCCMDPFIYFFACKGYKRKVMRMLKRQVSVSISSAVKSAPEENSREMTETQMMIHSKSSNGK
APJ ag – activates the human apelin receptor APJ | P35414 | CHO-K1 APJ PathHunter beta-arrestin, luminescence; 0% DMSO wells, 100% apelin | activation, % at 20 µM | actives 0.11% (n = 330,000) | AID 2520;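 active means activation more than six SD over the plate average, tested at 20 µM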;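 further: 0% = DMSO alone and 100% = apelin-13 at 10 nM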
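Assay system: CHO-K1 APJ beta-arrestin complementation cell line / Compound: single test compound dose, 20 µM final, 1% DMSO / Times: overnight seeding, 90 min compound at 25 °C, 1 h detection / Technique: beta-gal luminescence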
GAA30 counter – GAA30 FXN promoter activation counter-screen; HEK293 lucGAA30 FXN promoter luciferase, 24 h; DMSO = 0%, 5 µM ipriflavone = 100%; AID 588350; activation, % at 6 µM; actives 66% (n = 1,900); shares compounds with GAA850 FXN act;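 active means mean activation above the mean of solvent-only control wells plus 3 SD, cut at about 22% in these data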;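 further: counterscreen of GAA850 promoter hits where activity marks nonselective or luminescence artifacts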
FXN GAA850 conf – GAA850 FXN promoter activation confirmation | actives 86% (n = 1,900) | activation, % at 6 µM | HEK293 lucGAA850 FXN promoter luciferase reporter, 24 h; 100% = activation by SAHA | shares compounds with GAA850 FXN act;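 active means mean activation above a set limit taken from the primary screen, cut at about 8% in these data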;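 further: 0% = DMSO wells and 100% = 10 µM SAHA wells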
An asterisk follows results filed as active. In the library only some 2% were active in any assay of this set; here they are far more common.

O=C(NCC1CCCO1)c1cc(-c2ccc(F)cc2)no1 (centres undefined) was read as CXCR6 inh -2, GAA850 FXN act 11*, CCR6 antag -10, APJ antagonist 9, EBI2 antag -3, APJ ag 2, GAA30 counter 85* and FXN GAA850 conf 31*.
CCN(C[C@H]1N[C@@](CC)(C(=O)OC)[C@H]2C(=O)N(Cc3ccccc3)C(=O)[C@@H]12)C(=O)COc1ccccc1 was read as CXCR6 inh -4, GAA850 FXN act 8.0*, CCR6 antag 4, APJ antagonist -1, EBI2 antag 7, APJ ag -3, GAA30 counter 28* and FXN GAA850 conf 14*.
`CC[C@H](C)Cc1cn([C@@H](CCCCNC(=O)OC(C)(C)C)C(=O)NCCCCCCCCCCC(=O)N2CCN(C(=O)OC(C)(C)C)CC2)nn1` gave CXCR6 inh 6, GAA850 FXN act 0, CCR6 antag 32, APJ antagonist 1, EBI2 antag -3 and APJ ag 0.
Screening N#Cc1ccccc1CSCCNC(=O)Cc1c(F)cccc1Cl returned CXCR6 inh 2, GAA850 FXN act 1, CCR6 antag -2, APJ antagonist 4, EBI2 antag 4 and APJ ag -3.
For Nc1ccc(Nc2nc(-c3cc4ccccc4oc3=O)cs2)cc1 the results were CXCR6 inh -6, GAA850 FXN act 9.0*, CCR6 antag 11, APJ antagonist -42, EBI2 antag 12, APJ ag -2, GAA30 counter 74* and FXN GAA850 conf 32*.
`Cc1[nH]c2ccc(-c3nnc(SCC(=O)c4ccc(F)cc4)o3)cc2c1C` gave CXCR6 inh 3, GAA850 FXN act 0, CCR6 antag 2, APJ antagonist -3, EBI2 antag 11 and APJ ag 4.
For CCCNC(=O)c1cc(-c2ccco2)on1 the results were CXCR6 inh 37, GAA850 FXN act 22*, CCR6 antag -16, APJ antagonist -8, EBI2 antag 11, APJ ag -4, GAA30 counter 128* and FXN GAA850 conf 57*.
Screening Cn1c(=NC(=O)c2cccc([N+](=O)[O-])c2)sc2ccccc21 returned CXCR6 inh 1, GAA850 FXN act 9.1*, CCR6 antag -11, APJ antagonist -2, EBI2 antag 4, APJ ag -2, GAA30 counter 120* and FXN GAA850 conf 36*.
`CC(=O)c1cc2c(C)c(C(=O)c3ccccc3)oc2cc1O` gave CXCR6 inh 8, GAA850 FXN act 8.8*, CCR6 antag 20, APJ antagonist -19, EBI2 antag 10, APJ ag -6, GAA30 counter 122* and FXN GAA850 conf 39*.
For CC(=O)c1cccc(OCC(O)CN2CCN(C(=O)c3ccco3)CC2)c1 (centres undefined) the results were CXCR6 inh -14, GAA850 FXN act -1, CCR6 antag -13, APJ antagonist -8, EBI2 antag 0 and APJ ag -2.
O=C(Nc1ccc(F)c(Cl)c1)c1ccc2sc([C@@H]3O[C@H](CO)[C@H](O)[C@H](O)[C@H]3O)nc2c1 was read as CXCR6 inh 12, GAA850 FXN act 1 and EBI2 antag -2.
Screening CCN(C[C@H]1N[C@@](CC)(C(=O)OC)[C@H]2C(=O)N(Cc3ccccc3)C(=O)[C@@H]12)C(=O)Nc1ccc(C)cc1 returned CXCR6 inh -1, GAA850 FXN act 14*, CCR6 antag -3, APJ antagonist 9, EBI2 antag 0, APJ ag -2, GAA30 counter 33* and FXN GAA850 conf 12*.
`COCCCNS(=O)(=O)c1ccc2[nH]c3c(c2c1)CCCCC3` gave CXCR6 inh -13, GAA850 FXN act 1, CCR6 antag 7, APJ antagonist -9, EBI2 antag -1 and APJ ag 0.
O=C(c1ccccc1)c1ccc(N2CCN(C(=O)c3ccc(F)cc3F)CC2)c(F)c1 was read as CXCR6 inh -8, GAA850 FXN act -3 and EBI2 antag -4.
